From article PMC6383364 (ACS chemical biology, 2019) come the findings set out here.

The format of data set [1] is in vivo. Conditions: rat; for CSF AUC0–7 / CSF Cmax / Brain AUC0–7 / Brain Cmax: after BIA 10–2474 (1) 10 mg/kg p.o.; for Plasma AUC0–7: after BIA 10–2474 (1) 10 mg/kg p.o. in 0.5% methylcellulose; for Brain AUC0–7 / Brain Cmax: not corrected for binding to tissues. Put shortly:
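Rats were dosed orally at 10 mg/kg in 0.5% methylcellulose. The parent compound and its metabolites were quantified in plasma, brain and CSF. Cmax and AUC0–7 were derived for each analyte.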

Data set [2] deals with ALDHs. Kind of data set: ABPP reactivity with ALDHs in human cells. It counts as cell-based. Conditions: N-methyl compounds.
Data set [3] addresses T1, ALDH2 (Homo sapiens, UniProt P05091).
T1 sequence (P05091 18-517): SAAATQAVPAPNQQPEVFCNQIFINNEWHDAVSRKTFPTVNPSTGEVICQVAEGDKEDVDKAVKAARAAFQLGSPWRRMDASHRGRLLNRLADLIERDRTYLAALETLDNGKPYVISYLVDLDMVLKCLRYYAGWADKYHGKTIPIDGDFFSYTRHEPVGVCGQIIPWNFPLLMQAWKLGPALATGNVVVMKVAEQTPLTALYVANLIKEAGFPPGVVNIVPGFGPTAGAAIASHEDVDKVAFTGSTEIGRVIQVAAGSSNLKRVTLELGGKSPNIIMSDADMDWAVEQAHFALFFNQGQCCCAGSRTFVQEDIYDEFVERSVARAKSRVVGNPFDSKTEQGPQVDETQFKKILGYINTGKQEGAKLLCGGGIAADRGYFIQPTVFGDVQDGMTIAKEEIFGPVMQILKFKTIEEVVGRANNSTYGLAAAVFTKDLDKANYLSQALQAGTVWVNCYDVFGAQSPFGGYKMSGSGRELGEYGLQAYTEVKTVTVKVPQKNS
Briefly: Quantitative MS-based CC-ABPP and Western blot in CCF-STTG1 cells: ALDH2. The data set is classed as cell-based. The following applies: pre-treatment 10 µM, 1 h, then corresponding probe 7 or 8. Put shortly:
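CCF-STTG1 cells were grown in isotopically heavy or light amino-acid media. Cells received DMSO (heavy) or test compound (light; 10 μM, 1 h), followed by the corresponding clickable probe (1 μM, 1 h). Heavy/light protein ratios were averaged from quantified peptides across two independent biological replicates. Streptavidin-enriched fractions, with or without parent pretreatment, were immunoblotted with anti-ALDH2.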

In data set [4] the target is T1, ALDH2. Briefly: isoTOP-ABPP cysteine reactivity in SW620 cells: ALDH2. It counts as cell-based. Conditions: 10 µM, 1 h. Put shortly:
(§1)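 SW620 cells were treated with test compound (10 μM, 1 h; light) or DMSO (heavy). Cysteine reactivity was then profiled globally by isoTOP-ABPP using an alkynylated iodoacetamide probe (IA-alkyne). Heavy/light ratios for quantified cysteines were averaged across four independent biological replicates.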

Data set [5] concerns the target ALDH9A1 (Homo sapiens, UniProt P49189). Briefly: isoTOP-ABPP cysteine reactivity in SW620 cells: ALDH9A1. It counts as cell-based. The following applies: 10 µM, 1 h. In a few lines: as §1
The target of data set [6] is T2, ALDH5A1 (Homo sapiens, UniProt P51649).
T2 sequence (P51649 48-535): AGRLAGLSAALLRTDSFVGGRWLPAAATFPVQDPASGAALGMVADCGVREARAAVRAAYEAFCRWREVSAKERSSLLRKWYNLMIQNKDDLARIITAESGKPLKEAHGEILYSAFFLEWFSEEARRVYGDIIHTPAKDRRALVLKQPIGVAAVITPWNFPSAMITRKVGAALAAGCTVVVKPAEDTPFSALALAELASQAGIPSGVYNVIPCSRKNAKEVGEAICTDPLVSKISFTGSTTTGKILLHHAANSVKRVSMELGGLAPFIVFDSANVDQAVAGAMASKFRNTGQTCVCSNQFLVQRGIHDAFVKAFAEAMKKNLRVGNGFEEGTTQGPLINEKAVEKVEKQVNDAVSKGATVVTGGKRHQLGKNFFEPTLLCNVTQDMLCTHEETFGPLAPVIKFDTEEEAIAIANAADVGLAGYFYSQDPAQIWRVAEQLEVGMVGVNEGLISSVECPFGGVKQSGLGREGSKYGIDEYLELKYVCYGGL
Briefly: isoTOP-ABPP cysteine reactivity in SW620 cells: ALDH5A1. It counts as cell-based. The following applies: 10 µM, 1 h, Table S2. Put shortly:
as §1

Data set [7] concerns ~50–55 kDa protein. Briefly: Gel-based CC-ABPP in CCF-STTG1 human astrocytoma cells. The following applies: pre-treatment 10 µM, 1 h, then probes 7 and 8. It counts as cell-based. Put shortly: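 CCF-STTG1 human astrocytoma cells were pretreated in situ with DMSO or the parent test compound (10 μM, 1 h), then given the matching alkyne probe (1 μM, 1 h). Probe-labelled proteins were conjugated by CuAAC to a rhodamine-azide reporter, resolved by SDS-PAGE and detected by in-gel fluorescence scanning.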

Data set [8] addresses T1, ALDH2. Kind of data set: LC-MS characterisation of the adduct with ALDH2 from treated HEK293T cells. Conditions: HEK293T cells expressing FLAG-tagged WT-ALDH2, 10 µM, 1 h; LC-MS-based proteomics. The data set is classed as cell-based.

Chain of ALDH9A1 (P49189 whole entry): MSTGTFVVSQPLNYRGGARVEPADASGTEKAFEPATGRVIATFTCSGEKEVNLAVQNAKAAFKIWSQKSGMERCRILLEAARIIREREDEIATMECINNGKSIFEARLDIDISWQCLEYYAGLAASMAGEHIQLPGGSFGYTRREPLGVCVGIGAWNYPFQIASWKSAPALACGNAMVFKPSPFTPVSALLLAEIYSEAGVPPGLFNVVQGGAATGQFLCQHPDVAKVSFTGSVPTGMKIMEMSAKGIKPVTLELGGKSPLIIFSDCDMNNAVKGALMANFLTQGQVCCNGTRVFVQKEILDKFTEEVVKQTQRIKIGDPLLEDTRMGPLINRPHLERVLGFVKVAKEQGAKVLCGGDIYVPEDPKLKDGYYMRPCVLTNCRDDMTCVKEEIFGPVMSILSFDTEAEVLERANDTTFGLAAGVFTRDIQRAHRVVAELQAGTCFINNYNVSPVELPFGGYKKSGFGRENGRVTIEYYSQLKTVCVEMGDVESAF

Turning to `CN(C(=O)n1cnc(-c2ccc[n+]([O-])c2)c1)C1CCCCC1` [BIA 10–2474 (1)], in data set [1], the “CSF AUC0–7” value was found to be 4000 ng·h/mL, the “CSF Cmax” value is given as 1300 ng/mL, the “Plasma AUC0–7” value worked out at 13800 ng·h/mL and the “Brain AUC0–7” value is 2480 ng·h/mL. The “Brain Cmax” value in data set [1] amounted to 939 ng/mL. Further, the “Reaction with ALDHs” value in data set [2] is recorded as “fail to react”.

With `CN(C(=O)n1cnc(-c2cccnc2)c1)C1CCCCC1` [compound 2], in data set [1], the “CSF AUC0–7” value is recorded as 113 ng·h/mL, the “CSF Cmax” value amounted to 36.2 ng/mL, the “Plasma AUC0–7” value is listed as 306 ng·h/mL and the “Brain AUC0–7” value is listed as 185 ng·h/mL. In addition, the “Brain Cmax” value in data set [1] is on record as 252 ng/mL.

For `O=C(NC1CCCCC1)n1cnc(-c2ccc[n+]([O-])c2)c1` [compound 3], in data set [1], the “CSF AUC0–7” value came to 15.6 ng·h/mL, the “CSF Cmax” value is listed as 5.03 ng/mL, the “Plasma AUC0–7” value is given as 323 ng·h/mL and the “Brain AUC0–7” value is on record as 11.8 ng·h/mL. Moreover, in data set [1], the “Brain Cmax” value turned out to be 4.57 ng/mL. Further, in data set [3], the “Blockade of probe enrichment of ALDH2 (Western blotting)” value is listed as “blockade”. In data set [4], the “IA-alkyne reactivity of C319 of ALDH2” value is reported as “blocked” and the “IA-alkyne reactivity of other cysteine (C386) of ALDH2” value was “unperturbed”. For the same compound, the “IA-alkyne reactivity of C288 of ALDH9A1” value in data set [5] was “blocked”. Also, the “IA-alkyne reactivity of C340 of ALDH5A1” value in data set [6] is “unchanged”. The “Blockade of probe labelling of ~50–55 kDa protein” value in data set [7] was “blocked”. Further, the “Adduct with C319 on ALDH2” value in data set [8] is “S-thiocarbamate adduct”.
